Results taken from ChEMBL document CHEMBL3297648, “Diterpenoids from the Chinese liverwort Heteroscyphus tener and their antiproliferative effects” (J Nat Prod, 2014).

Assays:
DU-145 = assay: Antiproliferative activity against human DU145 cells assessed as inhibition of cell viability after 24 hrs by MTT assay; format: functional, cell-based; settings: DU-145, 24 h
Procedure, shortened: (§1)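 Cells grown to 50–70% confluence (RWPE1 in K-SFM with pituitary extract and EGF; the other lines in RPMI 1640 with 10% FBS), 5% CO2, 37 °C. Treated for 24 h with DMSO vehicle, compounds, or cisplatin as positive control. MTT (5 mg/mL) added for 4 h, formazan dissolved in DMSO, absorbance read at 570 nm. Viability taken relative to untreated cells after blank subtraction, IC50 fitted from % viability, at least three experiments.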

NCI-H446 = assay: Antiproliferative activity against human NCI-H446 cells assessed as inhibition of cell viability after 24 hrs by MTT assay; format: functional, cell-based; settings: NCI-H446, 24 h; procedure, shortened: as §1
K562 = assay: Antiproliferative activity against human K562 cells assessed as inhibition of cell viability after 24 hrs by MTT assay; format: functional, cell-based; settings: K562, 24 h; procedure, shortened: as §1
[1] = Antiproliferative activity against human RWPE1 cells assessed as inhibition of cell viability after 24 hrs by MTT assay; format: cell-based; settings: RWPE-1, 24 h; procedure, shortened: as §1
[2] = Antiproliferative activity against HBE cells assessed as inhibition of cell viability after 24 hrs by MTT assay; format: cell-based; settings: Homo sapiens; procedure, shortened: as §1
[3] = Antiproliferative activity against human PC3 cells assessed as inhibition of cell viability after 24 hrs by MTT assay; format: functional, cell-based; settings: PC-3, 24 h; procedure, shortened: as §1
NCI-H1299 = assay: Antiproliferative activity against human NCI-H1299 cells assessed as inhibition of cell viability after 24 hrs by MTT assay; format: functional, cell-based; settings: NCI-H1299, 24 h; procedure, shortened: as §1
A549 = assay: Antiproliferative activity against human A549 cells assessed as inhibition of cell viability after 24 hrs by MTT assay; format: functional, cell-based; settings: A549, 24 h; procedure, shortened: as §1
NCI-H292 = assay: Antiproliferative activity against human NCI-H292 cells assessed as inhibition of cell viability after 24 hrs by MTT assay; format: functional, cell-based; settings: NCI-H292, 24 h; procedure, shortened: as §1

| SMILES | IC50 (DU-145) | IC50 (NCI-H446) | IC50 (K562) | IC50 [1] | IC50 [2] | IC50 [3] | IC50 (NCI-H1299) | IC50 (A549) | IC50 (NCI-H292) |
| --- | --- | --- | --- | --- | --- | --- | --- | --- | --- |
| CC(C)[C@H]1CC[C@]2(C)C[C@]3(O)C(=CC(=O)[C@H]3C)[C@@H](C)CC[C@@H]12 [ANADENSIN] | > 40 µM | > 40 µM | > 40 µM | > 40 µM | > 40 µM | > 40 µM | 27 µM | > 40 µM | 39.9 µM |
| C=C[C@]1(C)CC[C@H]2[C@]3(C)CCCC(C)(C)[C@H]3[C@@H]3C[C@@]2(O1)C(=O)O3 | 18.9 µM | 16.7 µM | 34 µM | 26.4 µM | 53.2 µM | 20 µM | 21.9 µM | 21.5 µM | 10.7 µM |
